High-throughput results (PubChem)
aDG glyco act: increases alpha dystroglycan glycosylation; Pro5-aDG cells, alpha-DG glycosylation AlphaScreen (IIH6); 0% Pro5, 100% B10-LARGE cell signal; activation, % at 10 µM; 360,000 compounds, 0.22% hits; AID 624168;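 active = activation of at least 8% versus controls, or a plate z-score of at least 8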;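 also: Pro5 are CHO cells carrying HIG-tagged alpha-DG that lacks glycosylation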
bovine MsrA act: bovine methionine sulfoxide reductase A activation; purified bovine MsrA, absorbance read-out; activation, % at 10.6 µM; 360,000 compounds, 0.3% hits; in the data active = activation above about 7.5%
MsrA inh: inhibitors of bovine MsrA; purified bovine MsrA, absorbance read-out; inhibition, % at 15.5 µM; 360,000 compounds, 0.75% hits; in the data active = inhibition above about 4.5%
N-glyco inh: N-linked glycosylation inhibition; D54 ERlucT glycosylation luciferase reporter, 24 h; percent of 100 nM tunicamycin response; reporter increase, % at 12.5 µM; 360,000 compounds, 0.23% hits; AID 588692;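 active = mean luciferase reporter signal, scaled so untreated is 0 and the glycosylation-blocking control 100, at or above a set limit in every replicate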;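 also: luciferase carries N-glycosylation sites so blocking glycosylation raises the light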
UCH37 DUB inh: inhibitors of human deubiquitinating enzyme UCH37. Q9Y5K5. purified proteasome/UCH37, Ub-AMC cleavage fluorescence. inhibition, % (concentration not given with the values). 330,000 compounds, 0.33% hits;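 active = mean inhibition over replicate wells above about 20%, limit read from the data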
Target sequence (Q9Y5K5 whole entry, looked up): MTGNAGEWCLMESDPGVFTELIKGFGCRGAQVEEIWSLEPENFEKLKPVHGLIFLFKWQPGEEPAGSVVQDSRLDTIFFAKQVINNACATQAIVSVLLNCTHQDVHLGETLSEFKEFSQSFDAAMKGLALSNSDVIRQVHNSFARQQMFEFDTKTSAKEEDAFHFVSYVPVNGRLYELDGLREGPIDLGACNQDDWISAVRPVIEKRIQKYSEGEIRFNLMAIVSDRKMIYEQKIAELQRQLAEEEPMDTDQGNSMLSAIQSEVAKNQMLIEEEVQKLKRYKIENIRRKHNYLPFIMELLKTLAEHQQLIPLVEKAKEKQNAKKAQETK
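System: Proteasome-associated human UCH37 deubiquitinase; Input: 0.15 nM proteasome in added enzyme buffer; Also added: Ub-AMC substrate from 1 µM stock; Incubation: 30 min compound-proteasome preincubation then 25 min substrate reaction, room temperature; Detection: fluorescence, ex 355 nm, em 460 nm; Read-out: % inhibition of Ub-AMC cleavage fluorescence; Benchmarks: no-proteasome and no-compound wells.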
Vif inh: HIV Vif inhibition; inhibition, % at 7.49 µM; HEK293T cells, Vif self-association by quenched fluorescence, imaging, 24 h; 340,000 compounds, 0.35% hits; in the data active = inhibition above about 50%, passing the limit was not always enough
Numbers stand for hits; i = inactive; nt = no result given; ! = not active in a repeat. In the library only some 1.9% were active in any assay of this set; here they are far more common.

SMILES	aDG glyco act	bovine MsrA act	MsrA inh	N-glyco inh	UCH37 DUB inh	Vif inh
N#Cc1cccc(NC(=O)CSc2nnc(-c3n[nH]c4ccccc34)o2)c1	i	i	i	i	nt	i
CN(/C(=N\S(=O)(=O)c1ccccc1)C(F)(F)F)c1ccccc1	i	i	i	i	nt	64.2
CC(C)Oc1ccc(F)cc1-c1cc(C(=O)Nc2ccc(C(C)(C)C)cc2)[nH]n1	i	i	i	42	nt	i
O=c1[nH]ncc(NN=Cc2ccc(O)cc2O)c1Cl	nt	nt	nt	nt	i	nt
CCOc1ccc(C=NOCC(=O)Nc2cc(C)on2)cc1	nt	nt	nt	nt	i	nt
FC(F)(F)c1nnc2c(Sc3ccccc3)nc3ccccc3n12	i	i	i	i	i	i
O=C(NN=Cc1ccco1)c1cc(-c2ccccc2)nc2ccccc12	nt	nt	nt	nt	i	nt
CCOc1cc(C=NNC(=O)COc2nc(C)cc(COC)c2C#N)ccc1O	nt	nt	nt	nt	i	nt
O=C(CCn1cnc2ccccc21)NN=C/C=C/c1ccccc1	nt	nt	nt	nt	i	nt
CS(=O)(=O)c1ccc(Sc2nc3ccccc3s2)c([N+](=O)[O-])c1	i	i	nt	40.0	i	i
Cc1ccccc1NC(=S)C1=C(O)c2sccc2N(C)S1(=O)=O	i	i	i	i	23	nt
Cc1ccc(C=NNC(=O)c2c[nH]c3ccccc23)o1	nt	nt	nt	nt	i	nt
c1cnc2ncc3sccc3c2c1	i	i	i	i	28.2	nt
O=C(NCCCN1CCN(CCCNC(=O)c2ccc3c(c2)OCO3)CC1)c1ccc2c(c1)OCO2	i	i	i	i	i	i
O=[N+]([O-])c1ccc(NCCNS(=O)(=O)c2ccccc2)c(C(F)(F)F)c1	i	i	5.1	i	i	i
NC(Cc1ccc(Cl)cc1)c1csc(Nc2ccc(S(N)(=O)=O)cc2)n1 (stereo unspecified)	i	i	i	i	nt	i
Cc1ccc(/C=N\NC(=O)c2cncc(Br)c2)o1	i	i	i	i	nt	i
O=S(=O)(Nc1nc2ccccc2nc1NCc1ccco1)c1ccc(Cl)cc1	i	i	i	i	i	62
O=C(CCNC(=O)c1ccccc1Cl)Nc1ccc(Br)c(C(F)(F)F)c1	i	i	i	i	24	i
O=C1[C@H]2[C@@H](c3ccc(F)cc3)N3C(=O)N(c4cccc(Cl)c4)C(=O)[C@@]3(Cc3ccccc3)[C@H]2C(=O)N1C1CCCCC1	i	i	i	72	i	i
CC(O)CNc1ccc(-c2n[nH]c(=O)c3ccccc23)cc1[N+](=O)[O-] (stereo unspecified)	i	i	i	i	i	i
Cc1ccc(-c2csc(N)n2)s1	i	i	i	i	i	i
COc1ccc(/C=C/C(=O)c2ccc3c4c(cccc24)CC3)cc1OC	i	i	i	34	i	i
Cc1sc(=NC(=O)c2ccco2)n(C)c1-c1ccccc1	i	i	i	i	i	i
O=C(NN=Cc1ccco1)c1cc2ccccc2o1	nt	nt	nt	nt	i	nt
SMILES	aDG glyco act	bovine MsrA act	MsrA inh	N-glyco inh	UCH37 DUB inh	Vif inh
Cc1cc(N)ncc1[N+](=O)[O-]	i	i	4.6	i	i	i
CCN(CC)C(=O)COc1ccc(C(C)=NNC(=O)c2ccccc2Br)cc1	nt	nt	nt	nt	i	nt
O=c1c2ccccc2nnn1CSc1nnc(Nc2ccccc2)s1	i	i	i	i	i	51
O=C1/C(=C/c2cccc([N+](=O)[O-])c2)CCc2ccccc21	i	i	i	i	i	136.2
CCN1C(=O)[C@H]2[C@H]3[C@H](O)[C@H](O)CC(=NO[C@H](C)c4cn([C@H](CO)Cc5ccccc5)nn4)[C@@H]3CC[C@H]2C1=O	nt	nt	nt	nt	i	nt
C/C(=C/c1oc2ccc(O)cc2c1[N+](=O)[O-])N(C)C	i	i	i	i	i	nt
O=C(O)c1ccc(NC2=C(Cl)C(=O)c3ccccc3C2=O)cc1	i	i	i	i	i	i
COc1cc(C=NNC(=O)CN2CCOCC2)ccc1OCC(=O)Nc1ccc(C)c(C)c1	nt	nt	nt	nt	i	nt
O=C(CNC(=O)c1ccccc1Br)NN=Cc1cccnc1	nt	nt	nt	nt	i	nt
CC[C@@H]1CC=C[C@H]2[C@H]1C(=O)N(Cc1ccccc1)[C@H]2c1ccoc1	i	i	nt	38	nt	i
O=C(CNC(=O)c1ccccc1Br)NN=Cc1cc([N+](=O)[O-])cc(Br)c1O	nt	nt	nt	nt	i	nt
O=C(O)c1ccc(-c2nc(-c3cccc(C(F)(F)F)c3)cs2)cc1	i	i	i	i	i	59
CN1c2ccsc2C(O)=C(C(=S)Nc2ccccc2)S1(=O)=O	i	i	i	i	21	nt
C/C(C=NNC(=O)c1ccncc1)=C\c1ccco1	nt	nt	nt	nt	22.7	nt
